This excerpt belongs to a sample that is enriched for hits.
Pf gamet viab – kills late stage P. falciparum gametocytes | inhibition, % at 10.9 µM | 150,000 tested, 0.065% active | P. falciparum stage V gametocytes, ATP luminescence, 24 h;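 active = inhibition above the mean plus 3 SD of compounds within the control limits, set per campaign, cut at about 38% in these data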
ROMK primary – modulators of human ROMK potassium channel. P48048. Tet-inducible ROMK, thallium flux fluorescence; actives lie on both sides. B-score at 10 µM. 130,000 tested, 2% active;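 active = signal ratio slope over the read window, or its plate-corrected B-score, at least 3 SD from the plate mean, either direction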;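 also: B-score of the F/F0 ratio slope over 7 to 12 s after thallium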
Target sequence (P48048 whole entry, looked up): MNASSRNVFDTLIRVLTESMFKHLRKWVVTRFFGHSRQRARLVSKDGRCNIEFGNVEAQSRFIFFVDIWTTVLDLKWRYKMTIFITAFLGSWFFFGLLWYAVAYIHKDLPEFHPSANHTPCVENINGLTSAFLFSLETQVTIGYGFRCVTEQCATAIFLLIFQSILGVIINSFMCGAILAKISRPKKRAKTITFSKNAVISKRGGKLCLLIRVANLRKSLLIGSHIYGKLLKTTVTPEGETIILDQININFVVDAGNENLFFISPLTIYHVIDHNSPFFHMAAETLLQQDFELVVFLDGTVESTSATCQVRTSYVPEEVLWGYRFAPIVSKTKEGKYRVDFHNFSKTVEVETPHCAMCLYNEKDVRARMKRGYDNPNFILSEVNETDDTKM
Calb biofilm kill – mixtures killing C. albicans biofilm; 120,000 tested, 0.02% active; AID 1242; C. albicans biofilm persisters + clotrimazole, fluorescence viability; primary screen in compound mixtures of four per well; inhibition, % at 7.6 µM;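 active = inhibition above 30.3% in the primary screen of four-compound pools, then above 30% when the compound was retested; inconclusive = passed the primary limit but could not be retested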;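 also: compounds exposed to preformed 24 h biofilms for 48 h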
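Probe or stimulus – Clotrimazole 50 µg/mL co-treatment · System – C. albicans biofilms · Schedule – 24 h biofilm formation, then 48 h compound exposure, 37 °C · Evaluation – percent inhibition of biofilm viability · Technique – 2-h Alamar Blue fluorescence, 535/590 nm excitation/emission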
ROMK hit retest – human ROMK channel modulation, retest confirmation | 3,000 tested, 54% active | shares compounds with ROMK primary | normalized thallium flux (F/F0 slope) at 10 µM | ROMK thallium flux, fluorescence ratio; hits give low values | AID 1917;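 active = Flux at 10 µM at least 3 SD below or above vehicle control mean in one or both replicates; inconclusive = no clear call, values can overlap the other calls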
Large screens that a line does not name were inactive (follow-up assays come after a bar, where shown).

CC(C)(C)n1cc(C(=O)c2ccccc2)cc1-c1ccccc1	none (no result: Pf gamet viab, ROMK primary)
O=C1NC(=O)C(=Cc2ccccc2Oc2ccc(F)cc2)C(=O)N1	ROMK primary 3.3
COc1ccc(C2SCC(=O)Nc3c2c(=O)[nH]n3C2CCCCC2)cc1 (centres undefined)	none (no result: Calb biofilm kill)
CCc1ccc(CNCCc2ccc(F)cc2)cc1	none
CCN(CC)c1ccc(CNCCc2ccc(F)cc2)cc1	ROMK primary -2.8 | ROMK hit retest 0.054
CC(C)Sc1nnc([C@@H](N)Cc2ccccc2)o1	none (no result: ROMK primary, Calb biofilm kill) | ROMK hit retest inactive
N#CSCC(=O)N1c2ccccc2CCc2ccccc21	ROMK primary -3.9 | ROMK hit retest 0.046
c1ccc(-c2cc(-c3ccccc3)[n+](-c3ccccc3)c(-c3ccccc3)c2)cc1	ROMK primary -3.57 | ROMK hit retest 0.044
COc1ccc(OCC(=O)N2CCN(C3CCC(c4ccccc4)CC3)CC2)cc1 (centres undefined)	none
CC(Cc1ccsc1)NCc1cn[nH]c1-c1ccc(F)cc1F (centres undefined)	none (no result: ROMK primary)
Cc1ccccc1C(O)(Cc1ccccc1)C1CN2CCC1CC2 (centres undefined)	none (no result: Calb biofilm kill)
Cc1c(C=O)c2ccccc2n1Cc1ccccc1	none (no result: ROMK primary, Calb biofilm kill)
COc1ccc(CC(C)NCCc2ccc(OC)c(OC)c2)cc1 (centres undefined)	none (no result: ROMK primary, Calb biofilm kill)
CN(C)C(=O)Oc1cccc(NC(=O)c2ccccc2C(F)(F)F)c1	none (no result: ROMK primary)
CN(C)c1ccc(N=Cc2c(O)n(CCC3=CCCCC3)c(=O)[nH]c2=O)cc1	none (no result: Pf gamet viab, Calb biofilm kill)
O=C(c1ccc2c3c(cccc13)CC2)C1CCCN(CC2CC2)C1 (centres undefined)	ROMK primary -3.3 (no result: Pf gamet viab) | ROMK hit retest 0.0596
CCCC(C)C1(CC)C(=O)NC(=Nc2ccc(OC)cc2)NC1=O (centres undefined)	none (no result: Pf gamet viab)
O=c1[nH]c(=O)n(-c2ccc(F)cc2)c(O)c1C=Nc1ccccc1N1CCCC1	none (no result: ROMK primary, Calb biofilm kill)
Cc1ccsc1C(=O)C1CCCN(Cc2cccn2-c2ccccn2)C1 (centres undefined)	none (no result: Pf gamet viab)
CC1(C)OC(c2ccccc2)=C/C(=C/C=C2C(=O)NC(=S)NC2=O)O1	none (no result: Pf gamet viab, ROMK primary)
COC(=O)C1=C(c2ccc(Cl)c(C(F)(F)F)c2)C[C@@H]2CC[C@H]1N2C(=O)N1CCC(O)(c2ccc(Cl)cc2)CC1	none (no result: ROMK primary, Calb biofilm kill)
CCN1CCN(Cc2cc3c(cc2[N+](=O)[O-])OCO3)CC1	none (no result: ROMK primary, Calb biofilm kill)
CCC(C)c1ccc(N2C(=O)NC(=O)/C(=C/c3cccn3CCOc3ccc(C)cc3)C2=O)cc1 (centres undefined)	none (no result: ROMK primary) | ROMK hit retest 0.047
Cn1c(=O)c2c(ncn2CCCl)n(C)c1=O	none (no result: Pf gamet viab)
Cc1cccc(N2C(=O)NC(=O)/C(=C\c3cc(C)n(-c4sc5c(c4C#N)CCCC5)c3C)C2=O)c1C	none (no result: ROMK primary)
CCCCCSc1cc(O)c(C(CNC)C(C)C)cc1OC (centres undefined)	ROMK primary -3.2 | ROMK hit retest 0.0575
Cc1cccc(-n2c(O)c(/C=C/C=Nc3ccccc3)c(=O)[nH]c2=O)c1	none (no result: Pf gamet viab)
CN(C)C(=O)Nc1cccc(OC(=O)N(C)C)c1	none (no result: Pf gamet viab, ROMK primary, Calb biofilm kill) | ROMK hit retest inactive
CCn1c(=O)n(CC)c2cc([N+](=O)[O-])c(N3CCNCC3)cc21	none
CCN(CC)C(=O)c1ccc(NC(=O)CCCSc2ccccc2)cc1	none
O=C1NC(=O)C(=Cc2cc3c(cc2[N+](=O)[O-])OCO3)C(=O)N1	none (no result: Pf gamet viab)
O=c1c2ccccc2nc(-c2ccccc2)n1-c1ccc(O)cc1	none
Cc1ccccc1-n1c(/C=C/c2ccccn2)nc2ccccc2c1=O	none (no result: Pf gamet viab, ROMK primary)
O=[N+]([O-])c1ccc(N2CCCNCC2)c2ncccc12	none (no result: ROMK primary) | ROMK hit retest 0.0389
CCN(CC)C(=O)c1ccc(NC(=O)Nc2ccccc2F)cc1	Pf gamet viab 42 (no result: ROMK primary)
O=c1[nH]c(=O)n(Cc2ccccc2)c(O)c1/C=C1\C=Nc2ccccc21	none
CN(Cc1ccccc1)Cc1ccccc1OC(=O)N(C)C	none (no result: Calb biofilm kill)
Nc1ccccc1C(=O)OCC(=O)N1CCc2ccccc21	none (no result: Pf gamet viab, Calb biofilm kill)
COCCN1Cc2cc(=O)n3c([nH]c4ccccc43)c2C1=N	none
CCOC(=O)c1c(C)n(Cc2ccc3c(c2)OCO3)c2ccc(O)cc12	none (no result: Calb biofilm kill)
Cc1ccccc1N1C(=O)NC(=O)/C(=C/c2ccc(N3CCOCC3)o2)C1=O	none (no result: ROMK primary)
CCn1c(O)c(/C=N/NC(=O)c2ccccc2)c(=O)n(CC)c1=S	none (no result: ROMK primary) | ROMK hit retest 0.056
Cc1ccc(N2C(=O)NC(=O)/C(=C\c3cccn3C(C)(C)C)C2=O)cc1	none
Cc1nc2cc(C(=O)N3CCC4(CC3)OCCO4)ccc2n1-c1ccc(Br)cc1	ROMK primary -2.4 (no result: Calb biofilm kill)
Cc1cccc(N2CCc3c2nc2ccccc2c3N)c1	none (no result: ROMK primary, Calb biofilm kill)
CC1(C)C2([N+](=O)[O-])CNCC1([N+](=O)[O-])CNC2	none (no result: Pf gamet viab)
CCCCCc1nc2ccccc2c(=O)n1-c1ccccc1[N+](=O)[O-]	none
COc1ccc(-n2c(C)nc3cc(C(=O)N4CCC5(CC4)OCCO5)ccc32)cc1	none (no result: Calb biofilm kill)
O=C(COc1ccc2ccccc2c1)N1CCN(C2CCN(Cc3ccccc3)CC2)CC1	ROMK primary -3 (no result: Calb biofilm kill) | ROMK hit retest 0.061
CN(CCCCC(=O)/C=N/O)Cc1ccccc1 (tested in a mixture with another compound)	ROMK primary 3.3 (no result: Calb biofilm kill) | ROMK hit retest inactive
Cc1noc(C)c1C(=O)N1CCC2(CC1)OCCO2	ROMK primary 3.05 (no result: Pf gamet viab, Calb biofilm kill) | ROMK hit retest inactive
Cc1ccccc1-n1c(O)c(/C=C2/C(c3ccccc3)=Nc3ccccc32)c(=O)[nH]c1=O	ROMK primary -6 (no result: Pf gamet viab) | ROMK hit retest 0.061
O=C1NC(=O)C2(Cc3ccccc3N3CCCC32)C(=O)N1c1cccc(Cl)c1 (centres undefined)	none (no result: ROMK primary, Calb biofilm kill)
Cc1ccc(-c2cc(-c3ccccc3)cc(-c3ccccc3)[n+]2-c2ccccc2)cc1	none (no result: ROMK primary, Calb biofilm kill)
COc1cc(C(CN)CC(=O)O)ccc1O (centres undefined)	none (no result: ROMK primary)
CN[C@H]1C[C@H]2O[C@@](C)([C@H]1OC)n1c3ccccc3c3c4c(c5c6ccccc6n2c5c31)C(=O)NC4	ROMK primary 21 (no result: Pf gamet viab)
Cc1oc(-c2ccccc2Cl)nc1CN1C(=O)CN=C(c2ccccc2)c2ccccc21	ROMK primary -2.76 (no result: Pf gamet viab) | ROMK hit retest 0.0576
CC(=O)N1CC(=O)Nc2ccc(Cl)cc2C1c1ccc(F)cc1 (centres undefined)	none (no result: Pf gamet viab, ROMK primary)
O=c1[nH]c(=O)n(CC2CCCO2)c(O)c1/C=C1\C=Nc2ccccc21 (centres undefined)	none | ROMK hit retest 0.058
Cc1cc(C)n2nc(C)[n+](C)c2n1	none (no result: ROMK primary, Calb biofilm kill)
Cc1ccccc1N1C(=O)NC(=O)/C(=C\c2cc(Br)c(N3CCOCC3)o2)C1=O	none (no result: Pf gamet viab, ROMK primary) | ROMK hit retest 0.0246
N#CC1=C(N)Oc2c(c(=O)oc3ccccc23)C1c1ccc([N+](=O)[O-])o1 (centres undefined)	none (no result: ROMK primary)
Brc1ccc(CN2CCNCC2)s1	none (no result: Calb biofilm kill)
O=C(c1ccc2c3c(cccc13)CC2)C1CCCN(Cc2ncc[nH]2)C1 (centres undefined)	none
CN1C(=O)C(=Cc2ccc(N3CCCCCC3)o2)C(=O)N(C)C1=S	none (no result: ROMK primary, Calb biofilm kill)
CCOP(=S)(OCC)N1CCOCCOCCN(P(=S)(OCC)OCC)CCOCCOCC1	ROMK primary -2 | ROMK hit retest inactive

Source: PubChem (several laboratories)
